Consider 7 compounds from publication PMC9558494 (Angewandte Chemie (International Ed. in English), 2022).

The pIC50 is the negative decadic logarithm of the IC50, by convention in mol/L. High values mean a small IC50, low ones a large IC50. The term logD denotes the decadic logarithm of the distribution of all forms, ionised or not, between an organic phase and buffer at a given pH. As usually defined, the half-life is the time needed for the level to fall by half in the phase considered. High values mean slow decline, low ones rapid decline. One may read the AUC as the area under the concentration-time curve, a measure of exposure. A low value points to low exposure. As usually defined, the Cmax is the highest concentration seen after dosing.

pIC50: −log10 of the molar value.

One series has as its target ERAP2 (Homo sapiens, UniProt Q6P179). The experiment in a line: ERAP2 activity assay using R-AMC substrate. Format: biochemical.
Series [1] has as its system SIINFEKL OVA-derived antigen presentation in HEK cells. In words: Antigen presentation assay. It is filed as cell-based. To be noted: HEK cells where LSIINFEKL is endogenously produced, 24 h.
The nature of a further series: LogD octanol/PBS pH 7.4. Format: physicochemical.
The nature of a further series: Stability in plasma. Format: in vitro ADME. To be noted: both, human.
Another series is described as follows: Microsomal stability. Format: in vitro ADME, human. To be noted: for half-life at 1 µM: both, human, liver microsomes, pH 7.4; for HLM Cl: human liver microsomes. (In general: Microsomes from liver hold many membrane-bound enzymes, among them those of drug oxidation.)
Series [2] in a line: Pharmacokinetics in mouse. It is filed as in vivo, mice. Put shortly:
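Female mice received a single i.p. dose of 50 mg/kg. Derived parameters were elimination-phase half-life (T1/2 β, min), Cmax (μM), Tmax (min) and AUC extrapolated to infinity (AUC0‑∞, min μM).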

Setting [3] is: female, CD-1, mouse, plasma, ip, 50 mg/kg.

ERAP2, sequence (Q6P179 whole entry): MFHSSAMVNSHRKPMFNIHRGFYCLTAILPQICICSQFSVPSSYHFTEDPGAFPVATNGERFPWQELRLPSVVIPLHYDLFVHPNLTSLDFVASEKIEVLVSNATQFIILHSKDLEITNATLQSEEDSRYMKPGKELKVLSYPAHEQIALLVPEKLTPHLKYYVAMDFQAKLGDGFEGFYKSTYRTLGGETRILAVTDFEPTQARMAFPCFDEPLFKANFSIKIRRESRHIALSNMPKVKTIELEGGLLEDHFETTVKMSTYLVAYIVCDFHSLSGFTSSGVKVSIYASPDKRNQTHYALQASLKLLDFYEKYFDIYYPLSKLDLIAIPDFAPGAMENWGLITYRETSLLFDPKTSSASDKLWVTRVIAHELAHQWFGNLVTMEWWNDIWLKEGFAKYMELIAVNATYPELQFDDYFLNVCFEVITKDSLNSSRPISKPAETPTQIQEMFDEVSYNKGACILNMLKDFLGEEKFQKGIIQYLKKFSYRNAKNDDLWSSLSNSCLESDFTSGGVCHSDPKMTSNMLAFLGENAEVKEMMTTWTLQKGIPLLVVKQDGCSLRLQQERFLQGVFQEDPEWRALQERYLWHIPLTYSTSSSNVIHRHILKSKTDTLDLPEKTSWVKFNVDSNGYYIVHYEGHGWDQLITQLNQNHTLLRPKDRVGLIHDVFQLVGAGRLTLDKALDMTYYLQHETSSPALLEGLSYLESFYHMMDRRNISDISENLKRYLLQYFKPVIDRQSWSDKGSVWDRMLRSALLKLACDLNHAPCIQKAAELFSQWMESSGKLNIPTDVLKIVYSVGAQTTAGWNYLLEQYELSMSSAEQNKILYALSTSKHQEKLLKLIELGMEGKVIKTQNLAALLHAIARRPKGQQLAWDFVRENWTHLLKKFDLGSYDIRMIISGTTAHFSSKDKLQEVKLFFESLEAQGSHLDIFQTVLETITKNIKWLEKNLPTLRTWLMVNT

Take `O=C(NO)[C@H](Cc1ccc(O)cc1)n1cc(CNS(=O)(=O)c2ccc(-c3ccccc3)s2)nn1` [4 a]: the pIC50 on ERAP2 was 6.12.

On to `O=C(NO)[C@H](Cc1ccc(Oc2ccccc2)cc1)n1cc(CNS(=O)(=O)c2ccc(-c3ccccn3)s2)nn1` [4 f], for which the “effect on SIINFEKL antigen presentation” value in series [1] is given as “dose‐dependent effect”. The compound also registered a logD at 2 h in the series “LogD octanol/PBS pH 7.4” of 4.11. For the same compound, in “Stability in plasma”, the half-life at 10 µM is > 6 h.

On to `COc1ccc(C[C@@H](C(=O)NO)n2cc(CNS(=O)(=O)c3ccc(-c4ccccn4)s3)nn2)cc1` [4 e], for which the logD at 2 h in “LogD octanol/PBS pH 7.4” is 1.81. In “Microsomal stability”, the half-life at 1 µM is > 0.667 h and the “HLM Cl” value is 21 µL/min/g. Further, the half-life at 10 µM in the series “Stability in plasma” is > 6 h.

Turning to `O=C(C[C@@H](Cc1ccc2ccccc2c1)n1cc(CNS(=O)(=O)c2ccc(-c3ccccc3)s2)nn1)NO` [2 c], the pIC50 on ERAP2 was 5.64.

Consider `O=C(C[C@@H](Cc1c[nH]c2ccccc12)n1cc(CNS(=O)(=O)c2ccc(-c3ccccc3)s2)nn1)NO` [2 b], for which the pIC50 on ERAP2 was 4.92.

In the case of `COc1ccc(C[C@@H](C(=O)NO)n2cc(CNS(=O)(=O)c3ccc(-c4ccccc4)s3)nn2)cc1` [4 d], in series [1], the “effect on SIINFEKL antigen presentation” value was “dose‐dependent effect”. This compound returned a logD at 2 h in “LogD octanol/PBS pH 7.4” of 2.99. In “Microsomal stability”, the half-life at 1 µM was > 0.667 h and the “HLM Cl” value was 50 µL/min/g. In addition, the half-life at 10 µM in “Stability in plasma” was > 6 h. In addition, in series [2] (setting [3]), the AUC was 12.9 µM·h and the Cmax worked out at 18 µM. Besides, in series [2] (mice, 50 mg kg^−1, i. p.), the “tolerability of the dose” value is on record as “tolerated”.

For the compound `O=C(NO)[C@@H](Cc1c[nH]c2ccccc12)n1cc(CNS(=O)(=O)c2ccc(-c3ccccc3)s2)nn1` [4 b], the inhibition at 100 µM at ERAP2 (read-out: %inh at 100 μM) was determined as 43%. The “ERAP2 activity in words” value at ERAP2 (replacement of the phenol group by an indole) was “complete loss of activity”.
